Screening data as filed in PubChem.
Sampled rows, rich in hits. Any-hit rate of the full collection: about 1.8%.
CAL PDZ FP-1 – human CAL PDZ-peptide interaction inhibition. AID 504414. Q9HD26. purified CAL PDZ, TMR-peptide fluorescence polarization, 1 h. inhibition, % at 20 µM. actives 0.02% (n = 330,000);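 active means highest replicate inhibition of at least 40%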;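 further: plate controls were DMSO neutral control wells for no effect and unlabeled competitor peptide control wells for full effect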
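System: tagged CAL PDZ domain. Schedule: 1 h room-temperature incubation prior to read. Signal: fluorescence polarization (mP). Measure: percent inhibition from loss of millipolarization.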
ARNT-TACC3 inh – ARNT/TACC3 interaction disruption; Q9Y6A5; AlphaScreen His-ARNT PAS-B/GST-TACC3 binding, luminescence; TACC3 fragment carries E629A point mutation; inhibition, % at 9.99 µM; actives 0.66% (n = 390,000); AID 623870;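 active means mean inhibition of replicates at least 50% and at least half of replicates each reaching 50%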;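 further: 0% = complete ARNT plus TACC3 wells and 100% = ARNT alone without TACC3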
DDE Tn7 FP inh – disrupts Tn7 cyclic peptide binding to fibrin D-Dimer-E complex | P02675 | FP displacement of FITC-Tn7 peptide from fibrin DD(E); 0% = median of compound wells per plate | inhibition, % at 8.3 µM | actives 0.13% (n = 370,000);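 active means inhibition above the mean of compounds falling within the control limits plus 3 SD of them, cut at about 14% in these data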;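 further: 0% = plate median of compound wells and 100% = 10 µM Aha-Tn7 peptide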
Target sequence (P02675 whole entry, looked up): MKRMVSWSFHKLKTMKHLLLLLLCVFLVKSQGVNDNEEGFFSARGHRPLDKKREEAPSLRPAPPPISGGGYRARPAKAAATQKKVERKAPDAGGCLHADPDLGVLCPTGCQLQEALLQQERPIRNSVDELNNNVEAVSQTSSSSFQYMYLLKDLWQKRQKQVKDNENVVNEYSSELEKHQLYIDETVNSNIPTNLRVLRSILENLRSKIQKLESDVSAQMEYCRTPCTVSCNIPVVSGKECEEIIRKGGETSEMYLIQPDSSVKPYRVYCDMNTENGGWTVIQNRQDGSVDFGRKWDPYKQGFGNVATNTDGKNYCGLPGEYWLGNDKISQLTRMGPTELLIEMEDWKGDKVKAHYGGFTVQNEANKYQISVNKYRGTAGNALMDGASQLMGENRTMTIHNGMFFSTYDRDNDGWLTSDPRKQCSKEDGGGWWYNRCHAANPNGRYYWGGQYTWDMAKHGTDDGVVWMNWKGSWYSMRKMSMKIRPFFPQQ
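Also added: labelled Tn7 tracer, 0.1 µM; Assay system: human fibrin DD(E) protein; Amount: 2 µM fibrin DD(E); Schedule: 10 min compound pre-incubation, 3 h probe incubation at room temperature; Repeats: one replicate per compound; Read-out basis: percent inhibition; Measured by: fluorescence polarization of the labelled Tn7 tracer.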
GRK2 aptamer HTS – inhibitors of human GRK2 displacing RNA aptamer | P25098 | bead flow cytometry, FAM-aptamer displacement from GRK2 | inhibition of aptamer binding, % at 10 µM | actives 0.59% (n = 330,000);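 active means inhibition of aptamer binding above 40%, roughly 3 SD of noise, on plates passing a quality check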;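 further: median bead fluorescence of bound FAM aptamer so fluorescent compounds give negative values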
DDE Tn6 FP inh – disrupts Tn6 cyclic peptide binding to fibrin D-Dimer-E complex; AID 720509; Fibrin DD(E) TRITC-Tn6 fluorescence polarization displacement; actives 0.21% (n = 370,000); inhibition, % at 8.3 µM; P02675;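 active means inhibition above a per-campaign cutoff: mean of compounds within control limits plus 3 SD, cut at about 15% in these data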;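 further: 0% = median of all compound wells on the plate and 100% = blocking peptide control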
CAL PDZ FP-2 – CAL PDZ (human) peptide binding inhibition; Q9HD26; purified CAL PDZ, TMR-peptide fluorescence polarization, 1 h; inhibition, % at 24.9 µM; actives 0.92% (n = 300,000); AID 602252;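 active means mean inhibition of at least 30% with at least half of replicates also reaching 30%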;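 further: 0% = DMSO neutral control and 100% = excess unlabeled competitor peptide PRC23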
Active calls of the source: *; . = no result given; + = active, no number.

SMILES	CAL PDZ FP-1	ARNT-TACC3 inh	DDE Tn7 FP inh	GRK2 aptamer HTS	DDE Tn6 FP inh	CAL PDZ FP-2
COC(=O)[C@H]1[C@H](CO)[C@H]2Cn3c(ccc(C4=CCCCC4)c3=O)[C@@H]1N2Cc1ccccn1	.	11	.	.	.	.
COc1ccc2nc(/N=C/c3c(O)n(-c4cccc(Cl)c4)c(=O)[nH]c3=O)sc2c1	.	79*	-3	0	-9	-4
FC(F)(F)c1ccccc1CCN1CCNCC1	1	-4	-2	0	-3	33*
Cc1ccccc1-n1c(O)c(/C=N/NC(=O)c2ccncc2)c(=O)[nH]c1=O	1	71*	0	4	-4	0
CC(C)Oc1cccc(C(=O)C2CCCN(Cc3ccon3)C2)c1 (centres undefined)	-1	3	6	0	0	65*
N#Cc1cccc(-c2ccc([C@H]3[C@@H](CO)N4CCCCN(C(=O)Cc5ccccc5)C[C@H]34)cc2)c1	.	3	.	.	.	.
Nc1cc(N2CCNCC2)c([N+](=O)[O-])cc1Cl	0	0	-1	29	4	-7
Cn1c(=O)c2c(nc(N/N=C/c3c(O)n(-c4ccccc4)c(=S)[nH]c3=O)n2C)n(C)c1=O	-1	58*	-1	4	-1	0
Cc1ccc(-n2c(O)c(C=NCCCn3ccnc3)c(=O)[nH]c2=O)cc1	-1	-3	7	0	3	73*
CCCC#Cc1ccc([C@H]2[C@H]3CN(C(=O)Cc4ccccn4)CCCCN3[C@H]2CO)cc1	.	3	.	.	.	.
CC(C)c1ccc(-n2c(O)c(/C=N/NC(=O)c3ccncc3)c(=O)[nH]c2=O)cc1	0	61*	6	0	5	-5
C=CCCC(NC(=O)OCc1ccccc1)P(=O)(Oc1ccccc1)Oc1ccccc1 (centres undefined)	.	.	1	.	-10	.
Cc1c(N=Nc2c(O)n(Cc3ccccc3)c(=O)[nH]c2=O)c(=O)n(-c2ccccc2)n1C	-2	62*	4	1	0	.
O=C1NC(=O)N(c2ccccc2)C(=O)/C1=C\c1ccc([N+](=O)[O-])o1	.	.	.	93*	.	.
CN(C)C1=NC(N(C)C)=NP(N(C)C)(N(C)C)=N1	-2	-10	0	1	-4	35*
CCn1c(=O)n(CC)c2cc([N+](=O)[O-])c(N3CCNCC3)cc21	13	2	-2	0	5	69*
CCOC(=O)C1=C(C(=O)OCC)C2(c3ccccc3)c3ccccc3C1(C)N2C (centres undefined)	.	.	-7	.	-1	.
COc1cccc(-n2c(O)c(C=Nc3c(C)n(C)n(-c4ccccc4)c3=O)c(=O)[nH]c2=O)c1	-2	.	-3	0	-2	-3
Cc1c(C)c2ccc(OCC(=O)N3CCC(C(=O)O)(c4ccccc4)CC3)c(C)c2oc1=O	0	2	9	0	2	2
CCc1ccc(-n2c(O)c(/C=N/NC(=O)c3ccncc3)c(=O)[nH]c2=O)cc1	-1	4	4	4	2	-4
COC(=O)[C@@H]1[C@@H](CO)[C@@H]2Cn3c(cccc3=O)[C@H]1N2C(=O)C1CCC1	.	9	.	.	.	.
COc1cccc(CN2CCNCC2)c1OC	15	0	-6	1	0	90*
Cc1cc(C)c(-n2c(O)c(/C=N/NC(=O)c3ccncc3)c(=O)[nH]c2=O)c(C)c1	0	64*	-3	0	6	.
O=C(Cc1ccccn1)N1CCCCN2[C@H](C1)[C@@H](c1ccc(C#Cc3ccccc3)cc1)[C@@H]2CO	.	10	.	.	.	.
O=C(N/N=C/c1c(O)n(CCc2ccccc2)c(=O)[nH]c1=O)c1ccccc1	.	.	-5	0	9	.
SMILES	CAL PDZ FP-1	ARNT-TACC3 inh	DDE Tn7 FP inh	GRK2 aptamer HTS	DDE Tn6 FP inh	CAL PDZ FP-2
N#Cc1ccc2nc(-c3ccc(CN4CCC(n5nnc6ccccc65)CC4)cc3)c(-c3ccccc3)nc2c1	.	.	1	.	-7	.
CCCCNC(=S)N1CCn2cccc2C1c1cccnc1 (centres undefined)	0	0	6	0	2	1
O=c1[nH]c(=O)n(-c2cccc(Cl)c2)c(O)c1/C=N/c1ccccn1	1	4	4	0	-11	.
CCN1CCN(c2ccc(N)cc2C)CC1	2	48*	9	0	7	0
CCCCn1c(O)c(/C=N/NC(=O)c2ccncc2)c(=O)[nH]c1=O	-2	66*	0	2	1	-1
COC(=O)[C@@H]1[C@@H](CO)[C@@H]2Cn3c(ccc(-c4ccccc4F)c3=O)[C@H]1N2Cc1cccnc1	.	-5	.	.	.	.
CNC(=S)N1CCn2cccc2C1c1cccnc1 (centres undefined)	7	0	-2	0	1	78*
Cc1c(C)c2ccc(OCC(=O)N3CCC(C(=O)O)(c4ccccc4)CC3)cc2oc1=O	0	24	-3	2	2	41*
CCCCn1c(NC(=O)c2ccc(Br)o2)c(C(=O)OCC)c2nc3ccccc3nc21	0	37	4	78*	2	-8
COc1ccc(-n2c(O)c(C=Nc3c(C)n(C)n(-c4ccccc4)c3=O)c(=O)[nH]c2=O)cc1	.	-5	4	0	17*	-5
COCC#Cc1ccc([C@H]2[C@H](CO)N3CCCCN(C(=O)Cc4ccccn4)C[C@@H]23)cc1	.	14	.	.	.	.
COc1ccc(CN2CCCC(C(=O)c3cccc(Cl)c3)C2)cc1 (centres undefined)	-1	4	-2	1	-1	1
CN1C(=O)NC(=O)/C(=C/c2ccc([N+](=O)[O-])o2)C1=O	.	.	1	0	2	.
CC(=O)N1CCCSC1=Nc1ccccc1	-1	-18	2	2	-4	58*
CSc1ncc(CN2CCCC(C(=O)c3cccc(Cl)c3)C2)cn1 (centres undefined)	0	3	-2	0	-4	48*
O=C(Cn1ncc2ccccc21)N1CCC2(CC1)OCCO2	0	9	-5	0	0	0
CCn1c(=O)n(CC(=O)N2CCC3(CC2)OCCO3)c(=O)c2ccccc21	-1	2	2	1	-6	52*
COC(=O)[C@@H]1[C@@H](CO)[C@@H]2Cn3c(ccc(-c4ccccc4F)c3=O)[C@H]1N2Cc1ccccc1	.	+	.	.	.	.
CCCCn1c(NS(=O)(=O)c2ccccc2)c(C(=O)OCC)c2nc3ccccc3nc21	0	5	-6	0	-8	-4
O=C(Cc1ccccc1)N1CCCCN2[C@H](CO)[C@H](c3ccc(C#Cc4ccccc4)cc3)[C@@H]2C1	.	-23	.	.	.	.
CC(C)c1ccc(-n2c(O)c(/C=N/NC(=O)c3ccccc3O)c(=O)[nH]c2=S)cc1	0	85*	4	0	0	5
